Experimental data published in ChEMBL document CHEMBL4627337, “Synthesis and pharmacokinetic study of a 11C-labeled cholesterol 24-hydroxylase inhibitor using 'in-loop' [11C]CO2 fixation method” (Bioorg Med Chem Lett, 2020).

What was measured:
[1] = target: Cholesterol 24-hydroxylase (Homo sapiens, UniProt Q9Y6A2); test: Binding affinity to truncated d(2-50) 4His-tagged human CYP46A1 expressed in Escherichia coli DH5alpha as cholesterol-24 hydroxylation using cholesterol as substrate incubated for 30 mins in presence of NADPH cytochrome P450 oxidoreductase by gas chromatography-mass spectrometry
Chain of Cholesterol 24-hydroxylase (Q9Y6A2 whole entry, the tested form may be a part): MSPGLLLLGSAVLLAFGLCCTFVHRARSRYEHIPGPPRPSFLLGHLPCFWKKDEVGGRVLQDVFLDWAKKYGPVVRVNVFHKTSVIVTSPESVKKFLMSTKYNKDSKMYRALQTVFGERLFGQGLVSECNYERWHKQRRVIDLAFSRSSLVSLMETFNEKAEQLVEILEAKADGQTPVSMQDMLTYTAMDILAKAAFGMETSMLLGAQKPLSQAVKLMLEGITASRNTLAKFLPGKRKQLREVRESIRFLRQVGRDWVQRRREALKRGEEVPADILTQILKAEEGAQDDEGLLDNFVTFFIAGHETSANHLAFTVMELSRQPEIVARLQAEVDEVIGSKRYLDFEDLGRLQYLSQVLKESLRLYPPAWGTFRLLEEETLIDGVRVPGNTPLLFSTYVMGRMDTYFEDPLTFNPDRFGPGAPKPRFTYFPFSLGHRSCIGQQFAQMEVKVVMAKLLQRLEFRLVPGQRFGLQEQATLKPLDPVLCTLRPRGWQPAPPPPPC

[2] = Drug uptake in iv dosed mouse pancreas assessed as per gram of wet tissue measured after 5 to 60 mins; type: ADME, organism-based; details: read-out: Drug uptake
How it was run: (§1)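 Ex vivo whole-body biodistribution in mice after intravenous radioligand injection. Tissues collected at 5, 15, 30 and 60 min; radioactivity expressed as %ID/g, mean ± SD, n = 4 per time point.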

[3] = Drug uptake in iv dosed mouse brain after 5 to 60 mins; type: ADME, organism-based; details: in vivo
How it was run: as §1

[4] = Tmax in iv dosed mouse small intestine; type: ADME, organism-based
How it was run: as §1

[5] = Drug uptake in CD1 mouse brain assessed as standard uptake value after 0.5 mins; type: ADME, tissue-based; details: in vivo
How it was run: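 Dynamic PET acquisition in CD-1 mice over 60 min after radioligand injection; brain time–activity curves expressed as standard uptake value. Blocking arm pretreated with 2-phenylcyclopropan-1-amine (3 mg/kg); uptake compared by area under the curve.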

[6] = Drug uptake in iv dosed mouse small intestine assessed as per gram of wet tissue measured after 5 to 60 mins; type: ADME, organism-based; details: read-out: Drug uptake
How it was run: as §1

[7] = Drug uptake in iv dosed mouse lung assessed as per gram of wet tissue measured after 5 to 60 mins; type: ADME, organism-based; details: read-out: Drug uptake
How it was run: as §1

[8] = Drug uptake in iv dosed mouse kidney assessed as per gram of wet tissue measured after 5 to 60 mins; type: ADME, organism-based; details: read-out: Drug uptake
How it was run: as §1

[9] = Lipophilicity, logD of compound in n-octanol and phosphate buffered saline by shake flask method; type: physicochemical
How it was run: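 Shake-flask partition of the 11C-labeled compound between n-octanol and phosphate buffered saline; logD calculated from the distribution of radioactivity between phases.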

[10] = Stability in saline containing 5% ethanol assessed as compound radiolysis after 90 mins post formulation; type: physicochemical; details: buffer, 1.5 h
How it was run: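 Radiotracer formulated in saline containing 5% ethanol and held for 90 min after formulation, then checked for radiolysis.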

[11] = Drug uptake in dosed iv mouse liver assessed as per gram of wet tissue measured after 5 to 60 mins; type: ADME, organism-based; details: read-out: Drug uptake
How it was run: as §1

Row | Compound | Ki [1] [µM] | tissue uptake [2] [%ID/g] | Drug uptake [3] | Tmax [4] [min] | SUV [5] | tissue uptake [6] [%ID/g] | tissue uptake [7] [%ID/g] | tissue uptake [8] [%ID/g] | logD [9] | Stability [10] | tissue uptake [11] [%ID/g]
1 | O=C(NCc1ccccc1)N1CCN(c2cncnc2-c2ccccc2)CC1 | 7.3 |  |  |  |  |  |  |  |  |  | 
2 | O=[11C](NCc1ccccc1)N1CCN(c2cncnc2-c2ccccc2)CC1 |  | > 10 | Active | 30 | 0.42 | > 10 | > 10 | > 10 | 3.05 | Stable | > 10
